Rows were chosen to be rich in hits. Some 1.5% of all compounds tested hit in one or more screens of this group.
C2C12 statin: suppressors of simvastatin-induced myotoxicity in C2C12 myotubes. 0.78% of 330,000 active. AID 602340. ATP luminescence, 48 h; scaled: DMSO 0, geranylgeraniol control 100. rescue of ATP level, % at 7.49 µM;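 active = mean ATP rescue above about 67%, or every replicate alone reaching that limit, limit read from the data, passing the limit was not always enough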;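 also: myotubes were challenged with 10 µM simvastatin during compound exposure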
SUMO Mot1 rescue: SUMOylation pathway inhibition by Mot1-301 growth rescue; S. cerevisiae Mot1-301 growth rescue, ATP luminescence, 38.5C; percent above DMSO median, 100 means doubled; 1% of 320,000 active; growth rescue, % at 18.8 µM;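 active = every valid replicate shows activation above 250% relative to neutral control wells; inactive = the rest, any valid replicate at or below 250%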;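 also: OY570 slx delta 5 strain wells were the positive control but not used for scaling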
Cneo AK release: Cryptococcus neoformans lysis via adenylate kinase release. C. neoformans lysis, adenylate kinase release luminescence, 4 h; normalised: neutral wells 0, clomiphene wells 100. lysis activity, % at 15 µM. 0.2% of 360,000 active. AID 651654;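 active = mean lysis activity across replicates of at least 80%, whatever share of replicates individually reach that level; inactive = mean lysis activity below 80%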
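Assay system: Cryptococcus neoformans yeast cells / Dosing: single-point compound dose / Timing: 4 h at 37 °C static, read 1 h later / Measured by: luminescence of released adenylate kinase using an AK detection reagent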
Numbers without * were called inactive; ? = inconclusive; / = no result shown; + = active, no number.

SMILES | C2C12 statin | SUMO Mot1 rescue | Cneo AK release
CCc1ccc(NC(=O)Cn2c(=O)n(CCCC(=O)NCc3ccco3)c(=O)c3ccccc32)cc1 | / | -8 | 2
COc1ccc(-c2noc(-c3ccccc3C(=O)Nc3cccnc3)n2)cc1 | 103* | -4 | -1
COC(=O)c1cc(OC)c(OC)cc1NC(=O)Nc1cccc(C(C)=O)c1 | 114* | -3 | 3
C[C@@H]1CN([C@H](C)CO)C(=O)c2cc(NC(=O)Cc3ccccc3)ccc2O[C@@H](C)CCCCO[C@H]1CN(C)Cc1ccc2c(c1)OCO2 | / | / | 3
COc1ccc(C#Cc2cnc3c(c2)C(=O)N([C@H](C)CO)C[C@@H](C)[C@@H](CN(C)CC2CC2)O3)cc1 | -9 | / | /
CC(=O)N1[C@@H]2CN(S(=O)(=O)c3ccccc3F)c3ccccc3[C@@H]2[C@@H]1CO | -12 | / | 92*
O=C1N/C(=C\c2ccccc2)c2ccccc21 | -144 | 35 | -2
Cc1ccc2sc(N3CCN(C(=O)c4ccc([N+](=O)[O-])o4)CC3)nc2c1C | 85* | 13 | 3
O=C(CCCNC(=O)c1ccc(Cl)cc1)Nc1nccs1 | 1 | 3 | 87*
COc1ccc(N2Nc3n[nH]c(N)c3N2)cc1 | 106* | -5 | -4
CCOC(=O)c1ccc(NC(=O)CSc2n[nH]c(-c3ccncc3)n2)cc1 | 13 | -20 | /
NS(=O)(=O)c1ccc(CCNCC(=O)N2CCC(Cc3ccccc3)CC2)cc1 | 85* | 70 | 6
O=C(NCCc1ccccc1)[C@H]1[C@H](CO)[C@H]2Cn3c(cccc3=O)[C@@H]1N2C(=O)C1CCC1 | 6 | / | 105*
COc1ccc(CCNC(=O)c2cccc([N+](=O)[O-])c2)cc1OC | / | 19 | /
Cc1sc2nc(SCC(=O)NCCOCCO)nc(N)c2c1C | 0 | 325 | /
O=C(COC(=O)c1cnccn1)NCc1ccccc1Cl | 7 | / | -1
O=C(N/N=C/c1cccc2ccccc12)C(=O)N1CCCC1 | -9 | 129 | 2
C[C@H](O)C#Cc1ccc2c(c1)O[C@@H](CN(C)Cc1ccncc1)[C@H](C)CN([C@@H](C)CO)S2(=O)=O | -23 | / | -2
O=C(CSc1nc2ccccc2c(=O)n1CC1CCCO1)NCC1CCCO1 (centres undefined) | -2 | / | 1
COCC(=O)N(C)C[C@@H]1Oc2ncc(-c3ccc(C#N)cc3)cc2C(=O)N([C@H](C)CO)C[C@H]1C | -20 | / | -2
Cc1cc(NS(=O)(=O)c2ccc(NC(=O)/C=C/c3ccccc3)cc2)nc(C)n1 | 8 | -16 | -3
O=C(NCc1ccccc1)C1COc2ccccc2O1 (centres undefined) | 1 | -12 | 0
CN(CCO)c1cnccn1 | / | 580* | /
CO[C@@H]1CN(C)C(=O)c2ccc(NS(=O)(=O)c3ccccc3C)cc2OC[C@H](C)N(C)C[C@H]1C | -1 | / | 0
CO[C@H]1CN(C)C(=O)c2ccc(NC(=O)C3CC3)cc2OC[C@@H](C)N(C(=O)C2CCCCC2)C[C@H]1C | -3 | / | 10
SMILES | C2C12 statin | SUMO Mot1 rescue | Cneo AK release
CN1C(=S)N2CCCN2C1c1ccccc1 (centres undefined) | 29 | -10 | 0
Cc1noc(C)c1S(=O)(=O)N(C)C[C@@H]1OCCCC[C@H](C)Oc2ccc(NS(=O)(=O)c3ccc(Cl)cc3)cc2C(=O)N([C@@H](C)CO)C[C@H]1C | / | / | 3
COc1ccccc1C(=O)Nc1ccc2c(c1)OCCO2 | 10 | -3 | -9
COC(=O)c1cc(=O)n(Cc2ccco2)c(=Nc2ccc(F)c(Cl)c2)s1 | 6 | -7 | -3
COc1cccc(-c2ccc3c(c2)[C@@H]2[C@@H](CCN2C(=O)c2ccc(F)cc2)[C@@H](CO)N3)c1 | -5 | / | 8
CCCNC(=O)[C@H]1[C@H](CO)[C@H]2Cn3c(ccc(-c4ccncc4)c3=O)[C@@H]1N2CC1CC1 | 1 | / | /
Nc1nc(CSc2nc3ccccc3[nH]2)nc(N2CCOCC2)n1 | 4 | 317* | -3
CN(C)C(=O)C[C@@H]1C=C[C@@H](NC(=O)NC2CCCC2)[C@@H](CO)O1 | 6 | / | 1
CO[C@H]1CN(C)C(=O)c2cc(NS(=O)(=O)c3cn(C)cn3)ccc2OC[C@H](C)N(C)C[C@H]1C | 16 | / | -3
O=C(Nc1ccc(Cl)cc1)Nc1ccccc1CC[N+](=O)[O-] | 104* | 250 | 0
Cc1ccc(-c2cn(S(=O)(=O)c3cccc4nsnc34)nc2N)cc1 | 7 | 1 | -3
CS(=O)(=O)N1[C@@H]2c3ccc(C4=CCCC4)c(=O)n3C[C@@H]2[C@@H](CO)[C@@H]1C(=O)NCCc1ccncc1 | -25 | / | 1
CC(C)NC(=O)N1C[C@H]2[C@@H](c3ccccc31)[C@H](CO)N2C(=O)c1ccncc1 | -9 | / | 1
O=C(/C(=C\c1ccccc1)c1nc2ccccc2[nH]1)c1ccc(Cl)cc1 | / | + | /
COc1ccc(NC(=O)Nc2cccc3c2O[C@@H](CN(C)C(=O)Nc2cccc4ccccc24)[C@H](C)CN([C@H](C)CO)C3=O)cc1 | 98* | / | -4
COc1cc(/C=C2\SC(=S)N(NS(=O)(=O)c3ccccc3)C2=O)cc(OC)c1OC | 5 | -5 | -1
C[C@@H]1CN([C@H](C)CO)C(=O)c2cccc(NC(=O)c3nc4ccccc4s3)c2O[C@@H]1CN(C)Cc1ccc(C(=O)Nc2ccccc2N)cc1 | ? | / | -1
CO[C@@H]1CN(C)C(=O)c2cc(NC(=O)C3CC3)ccc2OC[C@H](C)N(C(=O)c2ccncc2)C[C@H]1C | 19 | / | 102*
COC(=O)C[C@H]1CC[C@@H]2[C@@H](COc3ccc(NC(=O)c4cccc(Cl)c4)cc3C(=O)N2C)O1 | 10 | / | 46
C[C@@H]1CCCCO[C@H](CN(C)Cc2ccncc2)[C@@H](C)CN([C@@H](C)CO)C(=O)c2cc(NC(=O)Nc3ccccc3)ccc2O1 | / | / | 81*
COc1ccc(C(N)CCc2ccc(C)o2)cc1 (centres undefined) | 137* | -4 | 3
O=C(C[C@@H]1CC[C@@H]2[C@H](COC[C@@H](O)CN2C(=O)c2ccncc2)O1)NC1CCC1 | -25 | / | 4
O=C(CCc1ccccc1)Nc1ccc(N2CCOCC2)c(Cl)c1 | 113* | -3 | /
CCCCn1c(C(C)O)nc2ccccc21 (centres undefined) | 6 | 409 | 0
CC1(C)CC(=O)C(C=NCCN2CCN(C(=S)Nc3ccc(F)cc3)CC2)=C(O)C1 | 65* | -11 | -2
SMILES | C2C12 statin | SUMO Mot1 rescue | Cneo AK release
O=C(C[C@@H]1C=C[C@H](NS(=O)(=O)c2ccccc2)[C@@H](CO)O1)NCc1ccccc1F | 2 | / | 2
CN1C(=O)c2cc(NC(=O)c3ccc(Cl)cc3)ccc2OC[C@@H]2O[C@@H](CC(=O)NCc3cccc(F)c3)CC[C@@H]21 | -17 | / | -1
Cc1ccc(S(=O)(=O)N[C@H]2CC[C@H](CCNC(=O)c3ccc4c(c3)OCO4)O[C@@H]2CO)cc1 | 2 | / | 53
O=C(c1ccc([N+](=O)[O-])cc1)N1C=CC(C(F)(F)F)=NCC1 | / | 346* | /
C[C@@H]1CCCCO[C@@H](CN(C)S(=O)(=O)c2cccs2)[C@@H](C)CN([C@H](C)CO)C(=O)c2cc(NC(=O)NC3CCCCC3)ccc2O1 | / | / | -1
O=C(C[C@@H]1C[C@@H]2c3cc(NC(=O)Cc4ccncc4)ccc3O[C@@H]2[C@H](CO)O1)NCc1cccnc1 | 0 | / | -5
COc1cccc(CN2CCNC(=O)C2CC(=O)NCCN2CCCCC2=O)c1 (centres undefined) | 86* | / | 1

Source: PubChem (Broad Institute)
